This is a sample that favours compounds with a hit; in the whole collection about 29% have one here.
Ecoli tolC = growth inhibitors of E. coli tolC mutant, primary screen, strain BW25113 ΔtolC::kan, 384-well; hit rate 2.2% among 65,000; AID 573, 2007; growth inhibition, % at 10 µM (by protocol); OD615;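 active means growth inhibition at or above a cutoff equal to the mean over every tested compound plus 3 SD, cut at about 60% in these data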;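 further: growth measured after 20 h incubation at 37 °C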
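System: E. coli ΔtolC::kan strain BW25113; Buffer or medium: LB broth supplemented with 50 µg/mL kanamycin; Compound: 10 µM final, single dose; Incubation: bacterial growth with compound for 20 h at 37 °C; Signal: A615 absorbance measurement; Evaluation: growth inhibition in percent.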
CYP2C19 inhib = blockers of cytochrome P450 2C19 activity – biochemical, luminescence, ADME assay, primary screen. P33261. CYP2C19 Supersomes, luciferin-H EGE luminescence, 30 min. inhibition, % at 5 µM. hit rate 21% among 96,000;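 active means CYP2C19 inhibition above a set limit at 5 µM in the primary screen, cut at about 50% in these data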;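 further: plate controls were negative control wells for no effect and 2.5 mM tranylcypromine positive control for full effect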
Target sequence (P33261 whole entry, looked up): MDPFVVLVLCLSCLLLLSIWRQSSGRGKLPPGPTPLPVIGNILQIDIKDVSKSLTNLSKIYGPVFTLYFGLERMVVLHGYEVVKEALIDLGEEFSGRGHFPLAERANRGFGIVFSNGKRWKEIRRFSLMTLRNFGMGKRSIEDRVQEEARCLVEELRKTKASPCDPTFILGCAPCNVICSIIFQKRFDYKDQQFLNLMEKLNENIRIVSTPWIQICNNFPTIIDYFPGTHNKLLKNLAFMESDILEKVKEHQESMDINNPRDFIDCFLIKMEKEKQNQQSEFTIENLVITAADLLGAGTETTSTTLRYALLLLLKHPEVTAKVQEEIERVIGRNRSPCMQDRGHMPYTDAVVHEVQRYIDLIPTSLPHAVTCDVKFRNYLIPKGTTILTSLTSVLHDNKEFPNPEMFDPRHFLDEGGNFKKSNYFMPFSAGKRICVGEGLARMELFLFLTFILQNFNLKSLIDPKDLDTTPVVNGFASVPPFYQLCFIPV
CYP2C9 act = human CYP2C9 activators, primary screen, biochemical, luminescence. AID 1024, 2008. activation factor at 5 µM. hit rate 1.4% among 96,000. recombinant CYP2C9, luciferin-H conversion; hits give high values; factor 1 = untreated enzyme, 0 = blocked;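 active means activation factor of 2 or more for CYP2C9 at a 5 µM dose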;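 further: 0 = sulfaphenazole-blocked wells and 1 = vehicle-only wells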
Ecoli WT expand = growth inhibitors of wild-type E. coli, primary screen, strain BW25113, expanded library, OD600 | OD600 absorbance | growth inhibition, % at 100 µM | hit rate 0.15% among 98,000 | AID 710, 2007;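 active means growth inhibition above about 50% at one test dose, limit read from the data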;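 further: growth measured after 20 h incubation at 37 °C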
CYP2C9 inhib = blockers of cytochrome P450 2C9 activity – biochemical, luminescence, ADME assay, primary screen; hit rate 20% among 96,000; inhibition, % at 5 µM; AID 777, 2007; P11712; CYP2C9 Supersomes, luciferin-H conversion;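 active means blocking of liver enzyme CYP2C9 beyond about 50% at 5 µM, limit read from the data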
CYP2C19 activ = human CYP2C19 activators, primary screen, biochemical, luminescence; activation factor at 5 µM; AID 1025, 2008; 96,000 tested, under 10 active; Cytochrome P450 2C19 (Homo sapiens), P33261; recombinant CYP2C19, luciferin-H EGE luminescence; hits give high values; 0 = fully inhibited enzyme, 1 = untreated enzyme;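 active means activation factor of at least 2 at 5 µM in the primary screen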;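 further: 0 = wells with 2.5 mM tranylcypromine and 1 = vehicle-only wells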
* marks the source's active call; other numbers are inactive results; . = not tested or not shown.

SMILES	Ecoli tolC	CYP2C19 inhib	CYP2C9 act	Ecoli WT expand	CYP2C9 inhib	CYP2C19 activ
COC(=O)C1=C(N)Oc2cc(C)n(Cc3cccnc3)c(=O)c2C1c1ccc(OC)c(OC)c1 (stereo unspecified)	-11	46	0.5	1	48	0.5
CCSc1nnc(NC(=O)C(C)(C(F)(F)F)C(F)(F)F)s1	6	-6	0.2	-9	75*	1.1
COc1ccc(OC)c(S(=O)(=O)Nc2ccc(C)c(C)c2)c1	.	99*	0.2	6	84*	0
Cc1onc(-c2ccccc2)c1C(=O)Nc1cc(C(F)(F)F)ccc1N1CCOCC1	24	65*	0.4	-2	56*	0.4
CCOc1ccc(C(=O)N2CCCCCC2)cc1	-1	32	0.9	8	11	0.7
CC1(C)CC2CC(C)(CN2CC(=O)C(C#N)c2ccccc2)C1 (stereo unspecified)	5	80*	1	2	2	0.2
CCOc1ccc(N2CC(C(=O)Nc3ncccc3C)CC2=O)cc1 (stereo unspecified)	-12	-6	0.8	-16	24	1.1
c1csc(CCNc2ncnc3sc4c(c23)CCC4)c1	60	94*	0.5	-8	46	0.1
CCC(C)NC(=O)c1ccc(CSCc2cccc(F)c2)o1 (stereo unspecified)	.	29	0.6	-4	38	0.7
CC(=O)N1CCN(c2ccc(Oc3nnnn3-c3ccccc3)cc2)CC1	2	4	1	-8	-1	1
CCc1ccccc1NC(=O)N1C2CCCC1CC(NC(C)=O)C2 (stereo unspecified)	-15	0	1.1	5	-13	1
CCOC(=O)c1c(NC(=O)Cn2nc(C(F)F)cc2C(F)F)sc(C)c1C	.	28	0.4	3	65*	0.7
Cc1cccc(C)c1OC(=O)CN(c1ccc(Cl)cc1)S(C)(=O)=O	.	-1	0.8	3	15	1
CC1CN(C(=O)CSc2nnc(-c3ccncc3)n2-c2ccccc2)CC(C)O1 (stereo unspecified)	-3	76*	0.8	1	24	0.2
CC(C)(C)Cc1nc(-c2ccc(Cl)cc2)no1	.	-11	1.1	2	-11	1.1
CCN(Cc1ccccc1)Cc1cc(OC)cc(OC)c1	-5	95*	0.7	11	35	0.1
CC1(C)CC(NC(=O)C23CCC(C)(/C(=N/O)C2)C3(C)C)CC(C)(C)N1 (stereo unspecified)	1	-21	1.1	.	-9	1.2
COCCCNC(=O)C1CCC(=O)N1Cc1ccccc1Cl (stereo unspecified)	-25	6	0.9	1	9	0.9
CC(C)Oc1ccc(-c2cc(=O)[nH]c(=O)[nH]2)cc1	-10	-16	1.3	4	-27	1.2
CCc1n[nH]c2c1C(=O)CC(C)(C)C2	-11	12	1	4	-4	0.9
COc1ccc(Cl)cc1C(=O)NNC(=S)NC(=O)c1cc(-c2ccccc2)nc2ccccc12	.	47	0.9	-10	10	0.5
CCCc1nc2ccc(NC(=O)NCCC(=O)OCC)cc2c(=O)n1Cc1cccc(Cl)c1	.	11	0.9	-9	12	0.9
O=C(OCC(=O)N1CCCCC1)c1cc2ccccc2cc1O	15	76*	1.1	4	-5	0.2
O=C(Nc1c(F)cccc1F)c1cnc(N2CCN(c3ccccn3)CC2)c2ccccc12	.	36	0.4	-8	65*	0.6
COc1ccc(N=c2oc3c(OC)cccc3cc2C(=O)NCc2ccco2)cc1OC	-14	50*	0.3	-22	72*	0.5
SMILES	Ecoli tolC	CYP2C19 inhib	CYP2C9 act	Ecoli WT expand	CYP2C9 inhib	CYP2C19 activ
Cc1ccc(C(=O)Nc2ccc3cn[nH]c3c2)cc1S(=O)(=O)N1CCCCC1	.	-8	0.1	4	92*	1.1
CCCC12CN(C(=O)c3ccc(OC)cc3)CC(C)(CN(C(=O)c3ccc(OC)cc3)C1)C2=O	1	11	1.1	-9	-8	0.9
O=S(=O)(NC1CCN(Cc2ccccc2)CC1)c1cccc(S(=O)(=O)N2CCOCC2)c1	-11	54*	0.7	3	31	0.5
c1ccc(Cc2nnc3sc(-c4ccncc4)nn23)cc1	-8	96*	0.5	9	52*	0
CCOC(=O)N1CCN(CCC(=O)c2ccc(Cl)cc2)CC1	-13	37	0.4	25	64*	0.6
CC(C)(Oc1ccc(Cl)cc1)C(=O)NCc1ccncc1	2	99*	0	1	98*	0
O=C(c1ccccc1)c1cnc(-c2ccc(Cl)cc2)s1	.	34	0.6	-12	37	0.7
Fc1ccc(Cn2c(-c3cscn3)nc3ccccc32)c(Cl)c1	.	-8	1.1	-1	-7	1.1
COc1ccc(NC(=O)C(C)NS(=O)(=O)c2ccc(NC(C)=O)cc2)cc1Cl (stereo unspecified)	-10	.	.	-16	.	.
NC(=O)NC(Cc1ccccc1)C(=O)NCC1(N2CCCCC2)CCCCC1 (stereo unspecified)	-13	-18	1.1	2	-5	1.2
O=C(Cc1sc(-c2ccccc2Cl)nc1-c1ccccc1)Nc1ccc(F)cc1	.	39	0.3	-3	73*	0.6
CCCC(C)C(=O)Nc1ccc(C(N)=O)cc1 (stereo unspecified)	-10	-14	1.2	2	-20	1.1
O=c1ccc(Oc2nc(N3CCOCC3)nc(N3CCOCC3)n2)n[nH]1	.	17	1	6	-3	0.8
Cc1cc(NC(=O)c2cncc(Br)c2)n(-c2ccccn2)n1	-19	4	1.6	-2	-59	1
CCCCOC(=O)Nc1sc2c(c1C(=O)OC)CCC2	34	-20	1.2	.	-23	1.2
CC(NC(=O)Nc1nnc(C(F)(F)F)s1)N1C(=O)C2C3C=CC(C3)C2C1=O (stereo unspecified)	1	.	.	1	.	.
O=[N+]([O-])c1cc(S(=O)(=O)C(F)(F)F)ccc1Sc1nc2ccccc2s1	.	63*	0.5	20	51*	0.4
O=C(O/N=C1\CCCc2ccccc21)c1ccc(F)cc1	.	-11	1.1	-15	-14	1.1
COc1ccc2[nH]c(C)c(CCN3C(=O)C4CC=CCC4C3=O)c2c1 (stereo unspecified)	11	97*	0.4	-3	58*	0
CCN(CC)c1ccc2c(c1)OC(N)=C(C#N)C2c1cccnc1 (stereo unspecified)	20	82*	0.5	6	45	0.2
O=C(NC1CCCCC1)C(c1cccs1)N(C(=O)C(F)(F)F)c1ccccc1 (stereo unspecified)	.	20	0.7	-3	31	0.8
Cc1ccc(NC(=O)N2CCC(=O)N2)cc1	.	-10	1	-5	-5	1.1
Cc1ccsc1C1C=C(c2cccc(Br)c2)Nc2ncnn21 (stereo unspecified)	8	62*	0.4	-18	62*	0.4
